Reference: ChEMBL document CHEMBL3085623, “Oridonin ring A-based diverse constructions of enone functionality: identification of novel dienone analogues effective for highly aggressive breast cancer by inducing apoptosis” (J Med Chem, 2013)
pIC50: −log10 of the molar value. Activity calls are given as the source filed them. The rule behind the calls is not given here.

What was measured:
[1] = cells; settings: Homo sapiens, NCI/ADR-RES, 48 h
[2] = system: MDA-MB-231; test: Induction of apoptosis in human MDA-MB-231 cells assessed as upregulation of cleaved PARP level at 10 to 30 uM after 48 hrs by Western blot analysis; assay type: functional, cell-based
Summary of the method: (§1)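 MDA-MB-231 cells treated 48 h with DMSO or compound. Lysates quantified by Bradford; 30 μg protein run on SDS-PAGE and transferred to PVDF. Blocked in 5% milk, then probed overnight: anti-Bcl-2 1:200, Bax 1:1000, PARP 1:10000, NF-κB p65 1:2000, caspase-3 1:1000, β-actin 1:20000. ECL detection.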

[3] = system: HMEC; test: Growth inhibition of human HMEC cells after 24 hrs
[4] = system: MDA-MB-231; test: Induction of apoptosis in human MDA-MB-231 cells assessed as caspase3 cleavage at 10 to 30 uM after 48 hrs by Western blot analysis; assay type: functional, cell-based
Summary of the method: as §1

[5] = system: MCF7; test: Antiproliferative activity against human MCF7 cells after 48 hrs by MTT assay; assay type: functional, cell-based; settings: MCF7, 48 h
Summary of the method: (§2)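 Seeded at 1 × 10^4 cells/well, then exposed to DMSO or compound at 0.01, 0.1, 1, 5, 10 and 100 μM for 48 h. MTT (5 mg/mL in PBS) added for a further 4 h, formazan dissolved in DMSO, OD read at 550 nm. Quadruplicate wells per concentration. IC50 from curve fitting; mean ± SE of three independent experiments.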

[6] = system: MDA-MB-231; test: Induction of apoptosis in human MDA-MB-231 cells assessed as downregulation of Bcl2 level at 10 to 30 uM after 48 hrs by Western blot analysis; assay type: functional, cell-based
Summary of the method: as §1

[7] = system: MDA-MB-231; test: Induction of apoptosis in human MDA-MB-231 cells assessed as downregulation of PARP level at 10 to 30 uM after 48 hrs by Western blot analysis; assay type: functional, cell-based
Summary of the method: as §1

[8] = system: MDA-MB-231; test: Induction of apoptosis in human MDA-MB-231 cells assessed as downregulation of p65 NF-kappaB level at 10 to 30 uM after 48 hrs by Western blot analysis; assay type: functional, cell-based
Summary of the method: as §1

[9] = system: MDA-MB-231; test: Induction of apoptosis in human MDA-MB-231 cells assessed as upregulation of Bax level at 10 to 30 uM after 48 hrs by Western blot analysis; assay type: functional, cell-based
Summary of the method: as §1

[10] = system: MDA-MB-231; test: Antiproliferative activity against human MDA-MB-231 cells after 48 hrs by MTT assay; assay type: functional, cell-based; settings: MDA-MB-231, 48 h
Summary of the method: as §2

pIC50 [1] | pIC50 [5] | pIC50 [10] | SMILES | Activity [2] | pIC50 [3] | Activity [4] | Activity [6] | Activity [7] | Activity [8] | Activity [9]
< 4.52 | 5.36 | 4.55 | C=C1C(=O)[C@]23[C@H](O)[C@H]1CC[C@H]2[C@@]12CO[C@]3(O)[C@@H](O)[C@@H]1C(C)(C)CC[C@@H]2O [ORIDONIN] | Active | 5.25 | inactive | Active | Active | Active | Active
– | 6.25 | 5.46 | C=C1C(=O)[C@@]23[C@@H]4OC(C)(C)O[C@]25OC[C@]2(C(=O)C=CC(C)(C)[C@H]2[C@@H]5O)[C@@H]3CC[C@@H]14 | – | 5.29 | – | – | – | – | –
– | 4.99 | < 4.52 | C=C1C(=O)[C@@]23C(=O)[C@@H](O)[C@@H]4C(C)(C)[C@@H]5OC[C@]4(C(=O)/C5=C/OC)[C@@H]2CC[C@@H]1[C@H]3O | – | – | – | – | – | – | –
– | 5.46 | 5.03 | C=C1C(=O)[C@]23[C@H](O)[C@H]1CC[C@H]2[C@]12C=CC(=O)C(C)(C)[C@H]1[C@H](O)[C@@]3(O)OC2 | – | 5.00 | – | – | – | – | –
